# pIC50: −log10 of the molar value.
# Columns and labels:
# [1] = target: Mast/stem cell growth factor receptor Kit (Homo sapiens, UniProt P10721); test: Inhibition of KIT using Bio-HER2tide as substrate by TR-FRET assay in presence of 50 uM of ATP
# [2] = tested on: KARPAS-299; test: Antiproliferative activity against human KARPAS299 cells after 96 hrs by cell counting assay; assay type: functional, cell-based; conditions: KARPAS-299, 96 h
# Outline: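 KARPAS-299 cells exposed to a range of compound concentrations for 96 h. Growth inhibition read by Cell Counting Kit-8.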
# [3] = target: ALK tyrosine kinase receptor (Homo sapiens, UniProt Q9UM73)
# [4] = Clearance in mouse liver microsomes assessed as per mg of protein after 30 mins by LC/MS analysis; assay type: ADME, Microsome; conditions: read-out: CLH
# Outline: (§1)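 1 µM compound incubated at 37 °C for 30 min with liver microsomes (0.5 mg protein/mL) in 50 mM phosphate buffer pH 7.4 with 1 mM NADPH. Reaction stopped with threefold volume of acetonitrile and centrifuged. Remaining compound in supernatant quantified by LC/MS.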
# [5] = Clearance in human liver microsomes assessed as per mg of protein after 30 mins by LC/MS analysis; assay type: ADME, Microsome; conditions: read-out: CLH; outline: as §1
# [6] = target: Hepatocyte growth factor receptor (Homo sapiens, UniProt P08581); test: Inhibition of MET using Bio-HER2tide as substrate by TR-FRET assay in presence of 50 uM of ATP
# [7] = target: Vascular endothelial growth factor receptor 2 (Homo sapiens, UniProt P35968); test: Inhibition of KDR using Bio-Gastrintide as substrate by TR-FRET assay in presence of 50 uM of ATP
# [8] = in vivo; conditions: cynomolgus monkey, iv, 0.5 mg/kg
# [9] = Cmax in cynomolgus monkey at 0.5 mg/kg, po; assay type: ADME, organism-based, Macaca fascicularis; set-up: dose 0.5 mg/kg, route oral; conditions: in vivo
# Outline: (§2)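 Fasted cynomolgus monkeys, n = 2 per group, dosed po or iv at 0.5 mg/kg in 10% DMSO, 20% HP-β-CD and 0.02 M HCl in water. Heparinized blood sampled at 0.08–48 h after iv and 0.50–48 h after po. Plasma quantified by LC–MS/MS.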
# [10] = Volume of distribution at steady state in cynomolgus monkey at 0.5 mg/kg, iv; assay type: ADME, organism-based, Macaca fascicularis; set-up: dose 0.5 mg/kg, route intravenous; conditions: in vivo, read-out: Vdss; outline: as §2
# [11] = in vivo; conditions: cynomolgus monkey, po, 0.5 mg/kg
# [12] = Half life in Sprague-Dawley rat at 1 mg/kg, iv; assay type: ADME, organism-based; set-up: dose 1 mg/kg, route intravenous; conditions: in vivo
# Outline: (§3)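 Sprague–Dawley rats, n = 3 per group, dosed po or iv at 1 mg/kg in 10% N,N-dimethylacetamide, 20% HP-β-CD and 0.02 M HCl in water. Heparinized blood taken at 0.08–72 h after iv and 0.50–72 h after po. Plasma analysed by LC–MS/MS.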
# [13] = Total clearance in Sprague-Dawley rat at 1 mg/kg, iv; assay type: ADME, organism-based; set-up: dose 1 mg/kg, route intravenous; conditions: in vivo; outline: as §3
# [14] = Volume of distribution at steady state in Sprague-Dawley rat at 1 mg/kg, iv; assay type: ADME, organism-based; set-up: dose 1 mg/kg, route intravenous; conditions: in vivo, read-out: Vdss; outline: as §3
# [15] = tested on: KARPAS-299; test: Antitumor activity against human KARPAS299 cells expressing NPM-ALK xenografted mouse model assessed as tumor growth inhibition at 20 mg/kg, po; assay type: functional; conditions: read-out: GI
# [16] = tested on: Mus musculus; test: Toxicity in human NCI-H2228 cells expressing EML4-ALK xenografted mouse model assessed as body weight loss at 20 mg/kg, po; conditions: in vivo
# [17] = AUC in cynomolgus monkey at 0.5 mg/kg, po; assay type: ADME, organism-based, Macaca fascicularis; set-up: dose 0.5 mg/kg, route oral; conditions: plasma; outline: as §2
# [18] = tested on: NCI-H2228; test: Antitumor activity against human NCI-H2228 cells expressing EML4-ALK xenografted mouse model assessed as tumor growth inhibition at 20 mg/kg, po; assay type: functional; conditions: read-out: GI
# [19] = Total clearance in cynomolgus monkey at 0.5 mg/kg, iv; assay type: ADME, organism-based, Macaca fascicularis; set-up: dose 0.5 mg/kg, route intravenous; conditions: in vivo; outline: as §2
# [20] = Cmax in Sprague-Dawley rat at 1 mg/kg, po; assay type: ADME, organism-based; set-up: dose 1 mg/kg, route oral; conditions: in vivo; outline: as §3
# [21] = Oral bioavailability in Sprague-Dawley rat at 1 mg/kg; assay type: ADME, organism-based; conditions: in vivo; outline: as §3
# [22] = Half life in Sprague-Dawley rat at 1 mg/kg, po; assay type: ADME, organism-based; set-up: dose 1 mg/kg, route oral; conditions: in vivo; outline: as §3
# [23] = Oral bioavailability in cynomolgus monkey at 0.5 mg/kg; assay type: ADME, organism-based, Macaca fascicularis; conditions: in vivo; outline: as §2
# [24] = AUC in Sprague-Dawley rat at 1 mg/kg, po; assay type: ADME, organism-based; set-up: dose 1 mg/kg, route oral; conditions: plasma; outline: as §3
# Hepatocyte growth factor receptor, sequence (P08581 whole entry): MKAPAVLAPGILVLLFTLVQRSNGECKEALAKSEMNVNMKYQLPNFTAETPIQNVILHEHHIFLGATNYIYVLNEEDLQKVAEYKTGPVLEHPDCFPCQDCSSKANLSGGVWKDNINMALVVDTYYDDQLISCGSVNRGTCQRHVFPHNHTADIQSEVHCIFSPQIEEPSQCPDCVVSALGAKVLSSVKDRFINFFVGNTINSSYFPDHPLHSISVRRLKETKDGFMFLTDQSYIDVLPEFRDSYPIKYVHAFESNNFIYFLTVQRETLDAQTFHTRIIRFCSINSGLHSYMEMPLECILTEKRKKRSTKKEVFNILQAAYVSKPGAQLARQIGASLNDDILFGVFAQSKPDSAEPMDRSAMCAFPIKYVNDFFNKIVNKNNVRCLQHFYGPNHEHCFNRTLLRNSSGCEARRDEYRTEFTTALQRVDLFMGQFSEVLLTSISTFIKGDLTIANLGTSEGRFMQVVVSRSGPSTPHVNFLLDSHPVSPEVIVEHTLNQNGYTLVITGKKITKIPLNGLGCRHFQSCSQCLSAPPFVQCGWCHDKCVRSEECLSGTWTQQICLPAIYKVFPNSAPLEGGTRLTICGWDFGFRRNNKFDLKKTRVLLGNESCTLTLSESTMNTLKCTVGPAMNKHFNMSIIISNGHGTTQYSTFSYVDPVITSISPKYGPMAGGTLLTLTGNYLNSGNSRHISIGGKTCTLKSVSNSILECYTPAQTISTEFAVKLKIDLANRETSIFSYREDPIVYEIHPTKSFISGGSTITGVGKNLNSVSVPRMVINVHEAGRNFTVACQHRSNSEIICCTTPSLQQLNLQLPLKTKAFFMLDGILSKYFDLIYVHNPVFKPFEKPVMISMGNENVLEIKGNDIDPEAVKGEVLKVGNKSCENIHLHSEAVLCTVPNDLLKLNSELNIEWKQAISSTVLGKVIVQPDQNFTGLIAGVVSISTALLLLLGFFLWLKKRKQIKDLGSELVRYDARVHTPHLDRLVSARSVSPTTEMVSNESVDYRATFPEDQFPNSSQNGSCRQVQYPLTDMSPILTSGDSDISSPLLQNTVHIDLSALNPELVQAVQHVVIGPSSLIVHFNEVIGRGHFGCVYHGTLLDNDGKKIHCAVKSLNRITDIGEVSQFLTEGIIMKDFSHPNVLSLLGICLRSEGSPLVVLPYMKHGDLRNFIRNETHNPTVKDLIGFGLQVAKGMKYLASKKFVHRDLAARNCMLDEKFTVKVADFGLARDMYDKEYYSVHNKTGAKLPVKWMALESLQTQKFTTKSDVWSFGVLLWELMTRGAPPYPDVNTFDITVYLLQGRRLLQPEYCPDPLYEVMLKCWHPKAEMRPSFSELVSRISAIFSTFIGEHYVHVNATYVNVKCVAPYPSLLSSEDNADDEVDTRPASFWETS
# Vascular endothelial growth factor receptor 2, sequence (P35968 whole entry): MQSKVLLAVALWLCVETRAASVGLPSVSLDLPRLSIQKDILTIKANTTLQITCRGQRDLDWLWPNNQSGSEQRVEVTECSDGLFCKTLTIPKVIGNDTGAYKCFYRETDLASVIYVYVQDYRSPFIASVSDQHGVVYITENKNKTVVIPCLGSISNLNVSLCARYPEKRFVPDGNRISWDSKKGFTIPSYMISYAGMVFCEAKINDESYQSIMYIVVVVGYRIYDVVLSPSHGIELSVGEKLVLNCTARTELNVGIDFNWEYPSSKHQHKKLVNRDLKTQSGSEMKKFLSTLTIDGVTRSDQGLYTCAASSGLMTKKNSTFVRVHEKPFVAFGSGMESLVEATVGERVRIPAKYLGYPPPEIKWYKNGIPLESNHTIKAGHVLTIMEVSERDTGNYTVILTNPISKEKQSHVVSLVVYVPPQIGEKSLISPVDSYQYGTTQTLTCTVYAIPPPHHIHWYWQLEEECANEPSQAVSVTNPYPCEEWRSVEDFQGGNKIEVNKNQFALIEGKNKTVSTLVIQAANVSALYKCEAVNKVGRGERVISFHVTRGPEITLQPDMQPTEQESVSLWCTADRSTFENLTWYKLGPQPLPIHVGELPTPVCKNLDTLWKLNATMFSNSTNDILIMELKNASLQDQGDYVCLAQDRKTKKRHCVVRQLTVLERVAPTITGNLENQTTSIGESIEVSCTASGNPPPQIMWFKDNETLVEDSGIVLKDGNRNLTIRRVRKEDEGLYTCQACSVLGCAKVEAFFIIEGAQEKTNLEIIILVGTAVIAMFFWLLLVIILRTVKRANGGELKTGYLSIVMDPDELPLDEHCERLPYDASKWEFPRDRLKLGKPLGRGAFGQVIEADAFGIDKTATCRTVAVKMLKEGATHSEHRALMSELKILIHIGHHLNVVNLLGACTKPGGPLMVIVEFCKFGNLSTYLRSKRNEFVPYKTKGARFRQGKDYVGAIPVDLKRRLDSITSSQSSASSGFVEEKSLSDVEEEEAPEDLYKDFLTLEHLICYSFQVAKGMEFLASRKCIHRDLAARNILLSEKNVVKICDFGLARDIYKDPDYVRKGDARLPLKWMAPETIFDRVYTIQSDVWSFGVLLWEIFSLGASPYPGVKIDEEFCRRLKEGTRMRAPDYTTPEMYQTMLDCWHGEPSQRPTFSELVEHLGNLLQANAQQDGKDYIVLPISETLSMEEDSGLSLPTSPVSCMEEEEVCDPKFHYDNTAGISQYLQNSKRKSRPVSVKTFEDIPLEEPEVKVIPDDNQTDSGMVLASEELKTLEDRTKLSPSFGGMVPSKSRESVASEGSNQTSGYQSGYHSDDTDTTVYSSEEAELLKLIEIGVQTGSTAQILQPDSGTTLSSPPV
# ALK tyrosine kinase receptor, sequence (Q9UM73 whole entry): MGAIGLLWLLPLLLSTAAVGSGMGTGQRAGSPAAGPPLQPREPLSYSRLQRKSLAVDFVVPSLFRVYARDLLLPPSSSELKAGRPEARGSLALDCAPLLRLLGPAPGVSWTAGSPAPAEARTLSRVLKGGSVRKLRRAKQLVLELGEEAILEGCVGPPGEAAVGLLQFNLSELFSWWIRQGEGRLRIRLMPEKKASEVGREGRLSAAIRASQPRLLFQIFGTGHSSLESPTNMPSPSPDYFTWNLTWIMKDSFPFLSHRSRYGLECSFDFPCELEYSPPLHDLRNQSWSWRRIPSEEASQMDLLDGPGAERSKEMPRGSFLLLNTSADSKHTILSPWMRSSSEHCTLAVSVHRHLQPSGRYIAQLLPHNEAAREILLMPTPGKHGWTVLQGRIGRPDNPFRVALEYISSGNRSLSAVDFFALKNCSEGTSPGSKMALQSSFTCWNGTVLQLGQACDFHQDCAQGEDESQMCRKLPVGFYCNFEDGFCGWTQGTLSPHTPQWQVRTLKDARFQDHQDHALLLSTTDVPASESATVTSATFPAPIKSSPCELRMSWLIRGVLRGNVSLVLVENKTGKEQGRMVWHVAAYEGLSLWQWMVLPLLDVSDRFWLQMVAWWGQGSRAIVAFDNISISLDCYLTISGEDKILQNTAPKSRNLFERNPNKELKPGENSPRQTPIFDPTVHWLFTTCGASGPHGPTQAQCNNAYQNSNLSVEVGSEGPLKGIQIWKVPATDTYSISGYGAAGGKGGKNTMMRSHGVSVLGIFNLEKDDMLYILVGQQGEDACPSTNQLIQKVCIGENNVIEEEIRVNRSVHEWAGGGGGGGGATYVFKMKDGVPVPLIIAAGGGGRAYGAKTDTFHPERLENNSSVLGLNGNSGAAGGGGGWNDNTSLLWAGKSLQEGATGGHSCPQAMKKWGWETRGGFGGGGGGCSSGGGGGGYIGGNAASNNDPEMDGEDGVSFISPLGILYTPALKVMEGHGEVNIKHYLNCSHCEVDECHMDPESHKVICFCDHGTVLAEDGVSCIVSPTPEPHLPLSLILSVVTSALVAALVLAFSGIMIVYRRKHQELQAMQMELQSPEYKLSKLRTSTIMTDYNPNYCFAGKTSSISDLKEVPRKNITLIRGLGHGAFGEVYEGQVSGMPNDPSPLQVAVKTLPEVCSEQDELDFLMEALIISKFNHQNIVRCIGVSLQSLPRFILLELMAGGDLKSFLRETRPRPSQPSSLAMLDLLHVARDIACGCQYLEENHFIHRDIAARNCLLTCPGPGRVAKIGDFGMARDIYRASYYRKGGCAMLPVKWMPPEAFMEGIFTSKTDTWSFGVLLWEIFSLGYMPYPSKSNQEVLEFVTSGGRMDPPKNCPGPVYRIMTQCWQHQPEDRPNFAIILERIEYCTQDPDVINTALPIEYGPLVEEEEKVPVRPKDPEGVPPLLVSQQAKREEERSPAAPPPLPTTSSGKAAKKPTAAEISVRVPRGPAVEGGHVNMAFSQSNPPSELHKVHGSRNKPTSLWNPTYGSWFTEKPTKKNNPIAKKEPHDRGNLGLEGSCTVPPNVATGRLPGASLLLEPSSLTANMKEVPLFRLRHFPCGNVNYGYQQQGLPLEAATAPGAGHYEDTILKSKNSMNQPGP
Compound,pIC50 [1],pIC50 [2],pIC50 [3],microsomal CLint [4],microsomal CLint [5],pIC50 [6],pIC50 [7],also measured
CCCc1cc2c(cc1N1CCC(N3CCOCC3)CC1)C(C)(C)c1[nH]c3cc(C#N)ccc3c1C2=O,< 5.30,7.58,8.96,58.5 µL/min/mg,17.1 µL/min/mg,< 5.30,< 5.30,
CCc1cc2c(cc1N1CCN(C3COC3)CC1)C(C)(C)c1[nH]c3cc(C#N)ccc3c1C2=O,< 5.30,,,,,< 5.30,< 5.30,
CC1(C)c2ccc(N3CCN(C4COC4)CC3)cc2C(=O)c2c1[nH]c1cc(C#N)ccc21,< 5.30,6.82,,20.6 µL/min/mg,14.2 µL/min/mg,< 5.30,< 5.30,
Cc1cc2c(cc1N1CCC(N3CCOCC3)CC1)C(C)(C)c1[nH]c3cc(C#N)ccc3c1C2=O,5.98,8.32,,15.8 µL/min/mg,23 µL/min/mg,< 5.30,6.73,
CCc1cc2c(cc1N1CCN(C3CC3)CC1)C(C)(C)c1[nH]c3cc(C#N)ccc3c1C2=O,< 5.30,7.34,8.28,3.3 µL/min/mg,22.1 µL/min/mg,< 5.30,5.38,
CCc1cc2c(cc1N1CCC(N3CCOCC3)CC1)C(C)(C)c1[nH]c3cc(C#N)ccc3c1C2=O [ALECTINIB],< 5.30,8.52,,8.7 µL/min/mg,17.7 µL/min/mg,< 5.30,,half-life [8]: 10.4 h; Cmax [9]: 55.8 ng/mL; Vd [10]: 5.28 L/kg; half-life [11]: 8.38 h; half-life [12]: 17.8 h; clearance [13]: 7.79 mL/min/kg; Vd [14]: 9.33 L/kg; inhibition in vivo at 20 mg/kg [15]: 119%; Activity [16]: Non-toxic; AUC [17]: 696 ng·h/mL; inhibition in vivo at 20 mg/kg [18]: 168%; clearance [19]: 6.04 mL/min/kg; Cmax [20]: 60.8 ng/mL; bioavailability [21]: 65.2%; half-life [22]: 12.6 h; bioavailability [23]: 50.4%; AUC [24]: 1400 ng·h/mL
CC1(C)c2cc(N3CCC(N4CCOCC4)CC3)ccc2C(=O)c2c1[nH]c1cc(C#N)ccc21,5.52,7.58,7.80,72 µL/min/mg,106 µL/min/mg,< 5.30,6.12,
CC1(C)c2ccc(C3CCN(C4CC4)CC3)cc2C(=O)c2c1[nH]c1cc(C#N)ccc21,< 5.30,6.92,7.36,20 µL/min/mg,59.1 µL/min/mg,< 5.30,6.05,
CC1(C)c2ccc(N3CCN(C4CC4)CC3)cc2C(=O)c2c1[nH]c1cc(C#N)ccc21,< 5.30,6.62,6.63,24.9 µL/min/mg,16.4 µL/min/mg,< 5.30,< 5.30,
CCc1cc2c(cc1N1CCN(C3CCC3)CC1)C(C)(C)c1[nH]c3cc(C#N)ccc3c1C2=O,< 5.30,7.65,8.62,4.4 µL/min/mg,15.6 µL/min/mg,< 5.30,5.51,
CC1(C)c2ccc(C3CCN(C4COC4)CC3)cc2C(=O)c2c1[nH]c1cc(C#N)ccc21,< 5.30,7.06,7.17,38.6 µL/min/mg,38.6 µL/min/mg,< 5.30,5.60,
